From PubChem BioAssay
Scp1 inh: blocks human Scp-1 phosphatase activity; 0.88% of 340,000 active; inhibition, % at 20 µM; Recombinant Scp1, phosphopeptide, malachite green phosphate absorbance; AID 493091;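 active = inhibition above about 50% at 20 µM, limit read from the data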;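 note: plate controls were DMSO wells with enzyme for no effect and wells lacking enzyme for full effect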
Target sequence (Q9GZU7 76-261 limits assumed): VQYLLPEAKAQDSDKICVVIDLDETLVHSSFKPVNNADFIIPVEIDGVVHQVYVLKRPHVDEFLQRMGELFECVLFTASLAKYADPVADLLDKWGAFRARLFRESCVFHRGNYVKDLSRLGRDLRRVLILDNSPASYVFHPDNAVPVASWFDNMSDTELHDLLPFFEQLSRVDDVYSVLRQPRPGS
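Test system: SCP-1 phosphatase catalytic domain, residues 76-261; measured by: colorimetric phosphate reagent with accelerator and stabiliser, absorbance at 630 nm; timing: enzyme reaction 45 min at room temperature, colour 5 min, stabilisation 30 min; also added: Phosphorylated 17-residue peptide substrate; compound dosing: one concentration, 20 µM, with 1.0% DMSO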
SUMO1 PPI mod: SUMO1-SIM interaction modulation; P63165; SUMO1 binding to a labelled peptide, TR-FRET, 1 h; 0.33% of 360,000 active; inhibition, % at 20 µM; in the data active = inhibition above about 37%
Rpn11 inh: Rpn11 (human) deubiquitinase inhibition. O00487. human 26S proteasome, Ub4-pepOG fluorescence polarization; 20S core pre-blocked with epoxomicin. inhibition, % at 20 µM. 0.59% of 360,000 active. AID 588493;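 active = inhibition at 20 µM, scaled to each plate's controls, above about 33%, limit read from the data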
Target sequence (O00487 whole entry, looked up): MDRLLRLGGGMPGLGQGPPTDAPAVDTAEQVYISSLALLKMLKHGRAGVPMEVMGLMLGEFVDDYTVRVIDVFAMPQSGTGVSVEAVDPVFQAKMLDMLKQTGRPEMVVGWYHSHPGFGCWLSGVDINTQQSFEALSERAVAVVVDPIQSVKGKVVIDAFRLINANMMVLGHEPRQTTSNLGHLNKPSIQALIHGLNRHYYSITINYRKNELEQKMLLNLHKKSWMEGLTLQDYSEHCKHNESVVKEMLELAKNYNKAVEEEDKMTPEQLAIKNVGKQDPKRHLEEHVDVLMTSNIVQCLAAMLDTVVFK
STEP block: inhibitors of human striatal-enriched phosphatase STEP. recombinant STEP, OMFP fluorogenic substrate, fluorescence. inhibition, % at 20 µM. 0.25% of 360,000 active. P54829;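 active = inhibition at 20 µM, scaled per plate between control wells, above about 37%, limit read from the data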;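 note: 0% = DMSO with enzyme and substrate and 100% = substrate only without enzyme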
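System: STEP phosphatase, cell-free reaction; Buffer or medium: Bis-Tris pH 6.0 buffer with DTT, detergent; Incubation: 20 min at room temperature, dark; Measured by: fluorescence, 480/540 nm.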
LMPTP inh: blocks human LMPTP phosphatase. P24666. recombinant LMPTP-A, OMFP fluorogenic substrate, fluorescence intensity. inhibition, % at 20 µM. 0.22% of 360,000 active. AID 651560;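 active = compounds that cut the enzyme signal by at least half of the control window in the single-dose screen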;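 note: plate controls were DMSO wells with enzyme plus substrate for no effect and substrate without enzyme for full effect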
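Buffer or medium: Bis-Tris pH 6.0, DTT, detergent; Assay system: LMPTP-A enzyme; Quantity: 0.625 nM enzyme; Detection: endpoint fluorescence intensity; Times: 50 min dark incubation at room temperature; Controls: substrate-only low control, DMSO enzyme-plus-substrate high control; Doses: single 20 µM dose; Read-out: percent inhibition versus substrate-only and uninhibited controls; Reagent: 400 µM OMFP.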
DNMT1 block: inhibitors of human DNMT1; P26358; DNMT1 molecular beacon, Hinp1I cleavage, fluorescence; inhibition (reported as % activation of signal), % at 10 µM; 0.83% of 360,000 active; AID 588458; in the data active = inhibition above about 50%
Scp1 confirm: confirmation of human Scp-1 phosphatase inhibitors; shares compounds with Scp1 inh; AID 540281; recombinant SCP-1 catalytic domain, phosphate release, malachite green absorbance; 61% of 2,500 active; inhibition, % at 20 µM;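 note: plate controls were DMSO with enzyme for no effect and buffer wells lacking enzyme for full effect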
MG interference: counter-screen for Scp-1 inhibitors: colorimetric interference | apparent inhibition (interference), % at 20 µM | Colorimetric interference counterscreen, malachite green absorbance 630 nm | AID 540313 | shares compounds with Scp1 inh | 2,500 tested, under 10 active;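 note: compounds added after enzyme reaction finished so only phosphate colour detection is probed; plate controls were DMSO wells with completed Scp-1 reaction for no effect and substrate wells lacking enzyme for full effect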
Scp1 DSF: Scp-1 (human) binding by thermal shift. 25% of 1,500 active. Recombinant SCP1, Sypro Orange thermal shift Tm. thermal shift relative to vanadate control, % at 40 µM. shares compounds with Scp1 inh;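 active = substances whose mean melting-temperature shift, as a percentage of the reference inhibitor's shift, reaches about 5.3%, limit read from the data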;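 note: 0% = Tm of DMSO wells and 100% = Tm with sodium orthovanadate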
DNMT1 confirm: confirmation of human DNMT1 inhibitors. shares compounds with DNMT1 block. DNMT1 molecular beacon HinP1I cleavage, fluorescence. inhibition, % at 10 µM. 8% of 2,300 active. AID 602385;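 active = average inhibition of at least 30% in the single-concentration confirmation test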
DNMT1 interf: counter-screen for DNMT1 inhibitors: spectral interference. shares compounds with DNMT1 block. DNMT1 molecular beacon spectral interference counterscreen, fluorescence 485/520. activation (fluorescence interference), % at 10 µM. 1% of 2,300 active;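 active = activation of at least 30% at 10 µM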;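 note: DNMT1 catalytic domain with a HinP1I cleavage step and a FAM/dabcyl DNA beacon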
The depositor's hits bear a star; . = no result shown. Sampled rows, rich in hits. Any-hit rate of the full collection: about 2.3%.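 Rule for the calls, unless noted: active = inhibition of at least 30% at 20 µM; inactive = the rest.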

SMILES	Scp1 inh	SUMO1 PPI mod	Rpn11 inh	STEP block	LMPTP inh	DNMT1 block	Scp1 confirm	MG interference	Scp1 DSF	DNMT1 confirm	DNMT1 interf
CC1(C)C[C@H]2C3=CCC4[C@@]5(C)CC[C@H](O)[C@](C)(CO)C5CC[C@@]4(C)[C@]3(C)CC[C@@]2(C)[C@H](O)[C@@H]1O (some centres not stated)	-1	18	4	-3	-1	22	.	.	.	.	.
O=C(O)c1ccc2c(c1)C1C=CCC1C(c1cc3c(cc1Br)OCO3)N2 (configuration not stated)	14	10	-2	-3	5	12	.	.	.	.	.
CCN(CC)S(=O)(=O)c1ccc(/C=C/C(=O)OCC(=O)NCc2ccco2)cc1	71*	-17	-17	7	10	64*	79*	2	4	4	6
Cn1cccc1CC(=O)N/N=C/C=C/c1ccco1	69*	19	-10	2	43	96*	40*	-11	3	5	1
CCc1cccc(C)c1NC(=O)CCCN1C(=O)CN(C)C1=O	-2	0	-5	-2	-1	18	-11	-13	.	.	.
CN(CC(=O)NC(=O)NCc1ccco1)Cc1nc2ccccc2c(=O)[nH]1	86*	3	-15	0	0	70*	73*	-7	-4	4	2
Cn1cnc(C(=O)N2CCc3ccccc3C2)c1C(=O)N1CCc2ccccc2C1	95*	-3	2	-2	0	16	83*	-17	-12	.	.
Cc1cccc(N2CCN(S(=O)(=O)c3ccc4c(c3)C(C)(C)C(=O)N4C)CC2)c1C	85*	1	-2	6	6	76*	69*	-7	-2	7	1
CCOc1ccc(C(=O)Nc2ccc(S(=O)(=O)N3CCOCC3)cc2)cc1OCC	-7	4	0	-1	-1	-5	.	.	.	.	.
CC(OC(=O)c1cc2sccc2n1C)C(=O)NCC1CCCO1 (configuration not stated)	2	1	1	0	-2	4	.	.	.	.	.
O=C1c2ccc(Cl)cc2S(=O)(=O)c2cccc(C(=O)N3CCN(c4ncc(Br)cn4)CC3)c21	-6	-26	0	2	1	-4	.	.	.	.	.
COc1ccc(S(=O)(=O)NCCN2CCNC2=O)cc1OC	-7	-5	0	-2	1	5	1	-3	.	.	.
O=C(CCS(=O)(=O)c1ccc(Br)cc1)N1CCCCCC1	79*	43*	-3	3	0	100*	66*	-15	-4	7	3
O=C(N/N=C/c1cccn1-c1cccc(C(=O)O)c1)Nc1ccccc1	64*	4	-3	-1	1	85*	50*	-14	7.0*	2	14
Cc1ccc(OCC(=O)Nc2nnc(S(=O)(=O)N3CCCCC3)s2)cc1	71*	43*	19	3	31	89*	57*	-20	5.7*	13	0
Cc1c(CCC(=O)NCC(=O)NCC(=O)O)c(=O)oc2cc3oc4c(c3cc12)CCCC4	1	7	-2	0	1	1	.	.	.	.	.
NC(=O)c1c(NC(=O)CSc2nnc(-c3ccco3)n2-c2ccccc2)sc2c1CCC2	76*	16	4	5	21	86*	75*	-4	1	3	3
Cc1cc(=O)oc2cc(OCC(=O)c3ccccc3)ccc12	-12	5	0	1	0	-2	.	.	.	.	.
O=C(COC(=O)c1cccc(S(=O)(=O)N2CCN(c3ccccc3)CC2)c1)NCc1ccco1	66*	5	-3	12	9	68*	58*	-19	4	7	3
COc1ccc(C(=O)N2CCC(n3nccc3NC(=O)C3CC3)CC2)cc1F	-5	-1	-4	-4	0	5	.	.	.	.	.
